Reference: ChEMBL document CHEMBL3232832, “Derivatives of dibenzothiophene for positron emission tomography imaging of α7-nicotinic acetylcholine receptors” (J Med Chem, 2013)

Tests used:
Cerebellum [1] = experiment: Drug uptake in CD-1 mouse cerebellum at 70 uCi, iv administered 10 mins post naltrindole challenge measured after 90 mins; format: ADME, organism-based; details: in vivo, 1.5 h
Method in brief: (§1)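 Male CD-1 mice, n=3. Drug at 2 mg/kg s.c. in saline:DMSO 5:1, with vehicle controls. [18F] radiotracer (70 µCi, SA ~14000 mCi/µmol) given i.v. 10 min later. Regions harvested 90 min after tracer, gamma counted, expressed as %ID/g. Compared by single-factor ANOVA.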

Brain [2] = experiment: Drug uptake in CD-1 mouse other brain region at 70 uCi, iv administered 10 mins post naltrindole challenge measured after 90 mins; format: ADME, organism-based; details: in vivo, 1.5 h
Method in brief: (§2)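 Male CD-1 mice (25–30 g). […] Brains removed 90 min later and dissected on ice. Regions weighed and gamma-counted against injectate standards. Result as %ID/g, mean ± SD, n=3; ANOVA versus controls.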

Hippocampus [3] = experiment: Drug uptake in CD-1 mouse hippocampus at 70 uCi, iv administered 10 mins post naltrindole challenge measured after 90 mins; format: ADME, organism-based; details: in vivo, 1.5 h; method in brief: as §1
Brain [4] = experiment: Drug uptake in CD-1 mouse other brain region at 70 uCi, iv administered 10 mins post ketanserin challenge measured after 90 mins; format: ADME, organism-based; details: in vivo, 1.5 h; method in brief: as §2
Hippocampus [5] = experiment: Drug uptake in CD-1 mouse hippocampus at 70 uCi, iv administered 10 mins post ketanserin challenge measured after 90 mins; format: ADME, organism-based; details: in vivo, 1.5 h; method in brief: as §1
[6] = Drug uptake in CD-1 mouse superior and inferior colliculus at 70 uCi, iv administered 10 mins post ketanserin challenge measured after 90 mins; format: ADME, organism-based; details: in vivo, 1.5 h; method in brief: as §2
Brain [7] = experiment: Drug uptake in CD-1 mouse other brain region at 70 uCi, iv administered 10 mins post spiperone challenge measured after 90 mins; format: ADME, organism-based; details: in vivo, 1.5 h; method in brief: as §2
Cortex [8] = experiment: Drug uptake in CD-1 mouse cortex at 70 uCi, iv administered 10 mins post spiperone challenge measured after 90 mins; format: ADME, organism-based; details: in vivo, 1.5 h; method in brief: as §1
[9] = Drug uptake in CD-1 mouse superior and inferior colliculus at 70 uCi, iv administered 10 mins post spiperone challenge measured after 90 mins; format: ADME, organism-based; details: in vivo, 1.5 h; method in brief: as §2
Cerebellum [10] = experiment: Drug uptake in CD-1 mouse cerebellum at 70 uCi, iv administered 10 mins post SCH23390 challenge measured after 90 mins; format: ADME, organism-based; details: in vivo, 1.5 h; method in brief: as §1
Brain [11] = experiment: Drug uptake in CD-1 mouse other brain region at 70 uCi, iv administered 10 mins post ondansetron challenge measured after 90 mins; format: ADME, organism-based; details: in vivo, 1.5 h; method in brief: as §2
Cortex [12] = experiment: Drug uptake in CD-1 mouse cortex at 70 uCi, iv administered 10 mins post ondansetron challenge measured after 90 mins; format: ADME, organism-based; details: in vivo, 1.5 h; method in brief: as §1
Hippocampus [13] = experiment: Drug uptake in CD-1 mouse hippocampus at 70 uCi, iv followed by compound washout by gamma-counting analysis; format: ADME, organism-based; details: in vivo
Method in brief: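 Male CD-1 mice (25–30 g), three per time point. [18F] radiotracer (70 µCi, SA 8000–12000 mCi/µmol, in 0.2 mL saline) given by tail vein. Killed at several times up to 90 min. Dissected regions weighed and gamma counted against injectate standards, giving %ID/g.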

[14] = Drug uptake in CD-1 mouse superior and inferior colliculus at 70 uCi, iv followed by compound washout by gamma-counting analysis; format: ADME, organism-based; details: in vivo
Method in brief: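 Male CD-1 mice (25–30 g) given [18F]radioligand i.v. into a lateral tail vein (70 µCi, 8000–12000 mCi/µmol, in 0.2 mL saline). Killed by cervical dislocation at various times, three per time point. Brains dissected on ice; regions weighed and gamma-counted with injectate standards. Result as %ID/g.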

Hippocampus [15] = experiment: Drug uptake in CD-1 mouse hippocampus at 70 uCi, iv administered 10 mins post SSR180711 challenge measured after 90 mins; format: ADME, organism-based; details: in vivo, 1.5 h
Brain [16] = experiment: Drug uptake in CD-1 mouse other brain regions at 70 uCi, iv after 90 mins in presence of nicotine; format: ADME, organism-based; details: in vivo, 1.5 h
Cortex [17] = experiment: Drug uptake in CD-1 mouse cortex at 70 uCi, iv after 90 mins in presence of nicotine; format: ADME, organism-based; details: in vivo, 1.5 h
Method in brief: (§3)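 Male CD-1 mice, n=3. […] [18F] radiotracer (70 µCi, SA ~14000 mCi/µmol) given i.v. 5 min later. Regions harvested at 90 min, gamma counted, expressed as %ID/g.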

Hippocampus [18] = experiment: Drug uptake in CD-1 mouse hippocampus at 70 uCi, iv after 90 mins in presence of nicotine; format: ADME, organism-based; details: in vivo, 1.5 h; method in brief: as §3
Nucleic Acid [19] = experiment: Ratio of drug uptake from cortex to cerebellum in CD-1 mouse after 90 mins; format: ADME, tissue-based; details: 1.5 h
Nucleic Acid [20] = experiment: Ratio of drug uptake from superior and inferior colliculus to cerebellum in CD-1 mouse after 90 mins; format: ADME, nucleic-acid assay; details: 1.5 h
Method in brief: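 CD-1 mouse baseline biodistribution after i.v. [18F]radioligand (70 µCi, 8000–12000 mCi/µmol, in 0.2 mL saline), three mice per time point to 90 min. Regional gamma-counting gave %ID/g, and each region was expressed as a ratio to cerebellum.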

Brain [21] = experiment: Drug uptake in CD-1 mouse other brain regions at 0.07 mCi, iv after 90 mins co-administered with SSR180711; format: ADME, organism-based; details: in vivo, 1.5 h
Method in brief: (§4)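 Male CD-1 mice. [18F]tracer (0.07 mCi, SA 7900 mCi/µmol, 0.2 mL) co-injected i.v. with blocker at 0 (vehicle), 0.02, 0.2, 1 or 3 mg/kg. Blocker dissolved in saline:alcohol 9:1, pH 5.5. Brain regions harvested at 90 min and gamma-counted. %ID/g, mean ± SD, n=3 per dose; ANOVA versus controls.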

Cortex [22] = experiment: Drug uptake in CD-1 mouse cortex at 0.07 mCi, iv after 90 mins co-administered with SSR180711; format: ADME, organism-based; details: in vivo, 1.5 h
Method in brief: (§5)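 Male CD-1 mice (25–30 g), three per dose. Blocker in saline:ethanol 9:1 pH 5.5, given i.v. with [18F] radiotracer (70 µCi, SA 7900 mCi/µmol). Blocker doses 0, 0.02, 0.2, 1 and 3 mg/kg. Regions dissected 90 min later and gamma counted. Expressed as %ID/g, mean ± SD.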

Hippocampus [23] = experiment: Drug uptake in CD-1 mouse hippocampus at 0.07 mCi, iv after 90 mins co-administered with SSR180711; format: ADME, organism-based; details: in vivo, 1.5 h; method in brief: as §5
[24] = Drug uptake in CD-1 mouse superior and inferior colliculus at 0.07 mCi, iv after 90 mins co-administered with SSR180711; format: ADME, organism-based; details: in vivo, 1.5 h; method in brief: as §4
Mus musculus [25] = experiment: Toxicity in CD-1 mouse assessed as change in locomotor activity at 0.07 mCi, iv after 90 mins in presence of 3-(1,4-Diazabicyclo[3.2.2]nonan-4-yl)-6-fluorodibenzo[b,d]thiophene 5,5-Dioxide; format: organism-based; details: in vivo, 1.5 h
Method in brief: (§6)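 CD-1 mice observed for behavioral and locomotor changes during self-blockade studies. [18F]tracer (0.07 mCi, i.v.) was co-injected with the non-radioactive ligand at 0.3 or 0.2 mg/kg i.v., dissolved in saline at pH 5.5. Brains were harvested at 90 min.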

Mus musculus [26] = experiment: Toxicity in CD-1 mouse assessed as change in behavioral activity at 0.07 mCi, iv after 90 mins in presence of 3-(1,4-Diazabicyclo[3.2.2]nonan-4-yl)-6-fluorodibenzo[b,d]thiophene 5,5-Dioxide; format: organism-based; details: in vivo, 1.5 h; method in brief: as §6
Cerebellum [27] = experiment: Drug uptake in CD-1 mouse cerebellum at 0.07 mCi, iv after 90 mins in presence of 7-(1,4-Diazabicyclo[3.2.2]nonan-4-yl)-2-fluorodibenzo[b,d]-thiophene 5,5-Dioxide; format: ADME, organism-based; details: in vivo, 1.5 h
Method in brief: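 Male CD-1 mice, n=3. [18F] radiotracer (70 µCi, 0.2 mL) given i.v. together with unlabeled blocker in saline pH 5.5. Brain regions dissected at 90 min, gamma counted, expressed as %ID/g.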

O=S1(=O)c2cc(N3CCN4CCC3CC4)ccc2-c2cccc([18F])c21
8: Ratio (Nucleic Acid [20])
Active: Drug uptake (Cerebellum [1]) | Drug uptake (Brain [2]) | Drug uptake (Hippocampus [3]) | Drug uptake (Brain [4]) | Drug uptake (Hippocampus [5]) | Drug uptake [6] | Drug uptake (Brain [7]) | Drug uptake (Cortex [8]) | Drug uptake [9] | Drug uptake (Cerebellum [10]) | Drug uptake (Brain [11]) | Drug uptake (Cortex [12]) | Drug uptake (Hippocampus [13]) | Drug uptake [14] | Drug uptake (Cerebellum [27])
Not Active: Drug uptake (Hippocampus [15]) | Drug uptake (Brain [16]) | Drug uptake (Cortex [17]) | Drug uptake (Hippocampus [18]) | Drug uptake (Brain [21]) | Drug uptake (Cortex [22]) | Drug uptake (Hippocampus [23]) | Drug uptake [24]
5.3: Ratio (Nucleic Acid [19])
Non-toxic: Activity (Mus musculus [25]) | Activity (Mus musculus [26])
